In ChEMBL document CHEMBL1833887, “Synthesis and evaluation of 7-substituted 4-aminoquinoline analogues for antimalarial activity” (J Med Chem, 2011):
≈ marks a conversion by molar mass, not a printed value.

Legend:
HepG2 = experiment: Cytotoxicity against human HepG2 cells assessed as intracellular ATP level after 72 hrs by Celltiter-Glo luminescent assay; assay type: cell-based; conditions: HepG2, 72 h
Plasmodium falciparum [1] = experiment: Antimalarial activity against chloroquine-resistant Plasmodium falciparum K1 infected in human erythrocytes assessed as reduction in parasitemia after 72 hrs by spectrophotometry; assay type: functional, organism-based; conditions: K1, 72 h
[2] = Solubility of the compound at pH 7.4 after 18 hrs by UV spectroscopic analysis; assay type: physicochemical; conditions: buffer
Method in brief: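 Kinetic solubility. A 10 mM stock is diluted 1:100 into PBS pH 7.4 and incubated 18 h at room temperature, then filtered; the filtrate is mixed 1:1 with 1-propanol. UV spectrum (250–500 nm) compared by AUC with a 1-propanol/PBS reference. Single experiment in triplicate.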

[3] = Permeability of the compound at pH 7.4 after 30 mins by PAMPA; assay type: ADME; conditions: read-out: permeability
Method in brief: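 PAMPA at pH 7.4. A 10 mM DMSO stock is diluted into system solution buffer; its UV spectrum serves as reference. Membrane painted with GIT lipid, acceptor chamber holds acceptor solution buffer. Sandwich stirred for 30 min, aqueous boundary layer set to 40. Donor and acceptor UV spectra read at 250–500 nm. Permeability coefficient from the AUCs of reference, donor and acceptor. Single experiment in triplicate.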

Plasmodium falciparum [4] = experiment: Ratio of EC50 for chloroquine-resistant Plasmodium falciparum K1 infected in human erythrocytes to EC50 for chloroquine-sensitive Plasmodium falciparum 3D7 infected in human erythrocytes; assay type: functional
[5] = Ratio of EC50 for human HepG2 cells to EC50 for Plasmodium falciparum 3D7 infected in human erythrocytes
Plasmodium falciparum [6] = experiment: Antimalarial activity against chloroquine-sensitive Plasmodium falciparum 3D7 infected in human erythrocytes assessed as reduction in parasitemia after 72 hrs by spectrophotometry; assay type: functional, organism-based; conditions: 3D7, 72 h
[7] = Ratio of EC50 for human HepG2 cells to EC50 for Plasmodium falciparum K1 infected in human erythrocytes
[8] = Dissociation constant, pKa of the compound; assay type: physicochemical

Row | Compound | EC50 (HepG2) [nM] | EC50 (Plasmodium falciparum [1]) [nM] | solubility at 18 h [2] [µM] | Papp at 0.5 h [3] [×10⁻⁶ cm/s] | Ratio EC50 (Plasmodium falciparum [4]) | Ratio EC50 [5] | EC50 (Plasmodium falciparum [6]) [nM] | Ratio EC50 [7] | pKa [8]
1 | COc1cccc(CNCCCNc2ccnc3cc(Oc4ccc(C(C)(C)C)cc4)ccc23)c1O | 1500 | 249 | 14.5 (≈ 7.04 µg/mL) | 317 | 4.6 | 28 | 54 | 6 | 9.28
2 | Fc1ccc(-c2ccc3c(NCCCNCc4ccc5c(c4)OCO5)ccnc3c2)cc1 | 8770 | 35 | 32 (≈ 13.7 µg/mL) | 237 | 2 | 495.4 | 18 | 252 | 9.47
3 | COc1ccc(F)cc1CNCCCNc1ccnc2cc(-c3ccc(F)cc3)ccc12 | 770 | 97 | 32 (≈ 13.9 µg/mL) | 237 | 5.5 | 44 | 18 | 7.9 | 9.47
4 | COc1ccc(F)cc1CNCCCNc1ccnc2cc(-c3ccc(C(F)(F)F)cc3)ccc12 | 5190 | 89 | 32 (≈ 15.5 µg/mL) | 237 | 1.7 | 96.8 | 54 | 58.4 | 9.47
5 | COc1cccc(CNCCCNc2ccnc3cc(CC4CCCCC4)ccc23)c1O | 970 | 2610 | 4.2 (≈ 1.82 µg/mL) | 23 | 52.7 | 19.6 | 50 | 0.4 | 9.47
6 | c1cc(NCCCNCc2ccc3c(c2)OCO3)c2ccc(C3CCCCC3)cc2n1 | 3020 | 4710 | 4.2 (≈ 1.75 µg/mL) | 23 | 36.7 | 23.6 | 128 | 0.6 | 9.47
7 | FC(F)(F)c1ccc(-c2ccc3c(NCCCNCc4ccc5c(c4)OCO5)ccnc3c2)cc1 | 1890 | 98 | 32 (≈ 15.3 µg/mL) | 237 | 3.9 | 74.5 | 25 | 19.2 | 9.47
8 | c1coc(CNCCCNc2ccnc3cc(-c4cccc5ccccc45)ccc23)c1 | 5600 | 1300 | 32 (≈ 13 µg/mL) | 237 | 41.2 | 178.2 | 31 | 4.3 | 9.47
9 | COc1cccc(CNCCCNc2ccnc3cc(Cc4ccc(F)cc4)ccc23)c1O | 4780 | 7150 | 4.2 (≈ 1.87 µg/mL) | 23 | 473.5 | 316.6 | 15 | 0.7 | 9.47
10 | COc1ccccc1Oc1ccc2c(NCCCNCc3cccc(OC)c3O)ccnc2c1 | 11200 | 5700 | 14.5 (≈ 6.66 µg/mL) | 317 | 626.4 | 1227 | 9 | 2 | 9.28
11 | Fc1ccc(Oc2ccc3c(NCCCNCc4ccc5c(c4)OCO5)ccnc3c2)cc1 | 16000 | 667 | 14.5 (≈ 6.46 µg/mL) | 317 | 44.5 | 1067 | 15 | 24 | 9.28
12 | COc1ccccc1Oc1ccc2c(NCCCNCc3ccco3)ccnc2c1 | 6500 | 87 | 14.5 (≈ 5.85 µg/mL) | 317 | 66.9 | 5014 | 1 | 75 | 9.28
13 | CC(C)(C)c1ccc(Oc2ccc3c(NCCCNCc4ccco4)ccnc3c2)cc1 | 3100 | 4810 | 14.5 (≈ 6.23 µg/mL) | 317 | 4.3 | 3 | 1110 | 1 | 9.28
14 | FC(F)(F)c1ccc(-c2ccc3c(NCCCNCc4ccco4)ccnc3c2)cc1 | 3470 | 223 | 32 (≈ 13.6 µg/mL) | 237 | 11 | 171 | 20 | 15.5 | 9.47
15 | COc1cccc(Oc2ccc3c(NCCCNCc4ccco4)ccnc3c2)c1 | 15500 | 153 | 14.5 (≈ 5.85 µg/mL) | 317 | 17.4 | 1763 | 9 | 102 | 9.28
16 | COc1ccc(F)cc1CNCCCNc1ccnc2cc(Oc3ccc(F)cc3)ccc12 | 6600 | 135 | 14.5 (≈ 6.52 µg/mL) | 317 | 0.5 | 22 | 297 | 49 | 9.28
17 | c1ccc(Oc2ccc3c(NCCCNCc4ccco4)ccnc3c2)cc1 | 15200 | 5970 | 14.5 (≈ 5.42 µg/mL) | 317 | 19 | 48 | 314 | 3 | 9.28
18 | CC(C)CCc1ccc2c(NCCCNCc3ccco3)ccnc2c1 | 11200 | 4600 | 4.2 (≈ 1.48 µg/mL) | 23 | 26.1 | 63.7 | 176 | 2.4 | 9.47
19 | COc1cccc(CNCCCNc2ccnc3cc(Oc4ccc(F)cc4)ccc23)c1O | 11000 | 3130 | 14.5 (≈ 6.49 µg/mL) | 317 | 282.2 | 990 | 11 | 4 | 9.28
20 | COc1cccc(CNCCCNc2ccnc3cc(-c4ccc(C(C)(C)C)cc4)ccc23)c1O | 690 | 418 | 32 (≈ 15 µg/mL) | 237 | 1.7 | 2.8 | 251 | 1.7 | 9.47
21 | COc1ccc(F)cc1CNCCCNc1ccnc2cc(-c3ccc(C(C)(C)C)cc3)ccc12 | 620 | 1590 | 32 (≈ 15.1 µg/mL) | 237 | 11 | 4.3 | 144 | 0.4 | 9.47
22 | COc1ccc(Oc2ccc3c(NCCCNCc4ccc5c(c4)OCO5)ccnc3c2)cc1 | 7900 | 1420 | 14.5 (≈ 6.63 µg/mL) | 317 | 30.9 | 172 | 46 | 6 | 9.28
23 | COc1cccc(CNCCCNc2ccnc3cc(CCc4ccccc4)ccc23)c1O | 6800 | 5520 | 4.2 (≈ 1.85 µg/mL) | 23 | 324.5 | 400 | 17 | 1.2 | 9.47
